NLRP3 yeast inh – inhibitors of NALP3 inflammasome in yeast; AID 2825; inhibition, % at 10 µM; 330,000 compounds, 0.39% hits; Yeast reconstituted NLRP3/ASC/caspase-1, beta-gal luminescence, 24 h;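 active = inhibition of 50% or more; inactive = inhibition below 50%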
Calb FLC – C. albicans growth modulation with fluconazole; growth inhibition, % (test concentration not listed); AID 1979; C. albicans CaCi-2 + fluconazole, Alamar Blue growth, 48 h; 300,000 compounds, 0.57% hits;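 active = growth inhibition above about 58% in most replicates, limit read from the data, passing the limit was not always enough; inconclusive = exactly half the replicates above a set limit; inactive = most replicates below a set limit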;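 also: all wells also contain fluconazole at 8 µg/ml as a sub-toxic cotreatment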
T cruzi repl – T. cruzi replication inhibition | T. cruzi beta-gal in NIH3T3, luminescence, 90 h | inhibition, % (no concentration beside the values) | 300,000 compounds, 1.4% hits;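 active = mean inhibition across valid replicates above about 55%, limit read from the data; inconclusive = mean below that limit but half or more replicates reach it; inactive = mean below it, under half of replicates reach it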;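 also: signal also drops with host cell toxicity which is not excluded here; higher percent means less beta-gal luminescence so fewer parasites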
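Assay system: NIH/3T3 fibroblasts plus reporter T. cruzi. Amount: NIH/3T3 cells, 5,000 per well. Buffer or medium: DMEM, 2% fetal bovine serum. Doses: compound pinned at 50 nL/well, DMSO. Schedule: ≥90 h infection period, 3 h prior cell attachment. Signal: luminescent β-galactosidase signal after 60 min lysis. Read-out: parasite load inhibition, %.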
Beta cell apopt – beta cell apoptosis inhibition; INS-1E cytokine-induced death, ATP luminescence, 48 h; percent of positive-control rescue, neutral wells zero; protection from apoptosis, % (test concentration not listed); 300,000 compounds, 0.8% hits; AID 435005;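 active = Every replicate reaches about 75%, or at least half do and their mean reaches it too, limit read from the data; inconclusive = At least half of replicates reach the limit but their mean does not; inactive = Under half of replicates reach the limit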;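 also: higher means more ATP so stronger rescue from cytokine killing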
CSC inhib – blocks cancer stem cells; cancer stem cell-like cells viability, luminescence; inhibition, % at 7.5 µM; AID 2717; 300,000 compounds, 1.1% hits; in the data active = inhibition above about 75%; inconclusive = no clear call, values can overlap the other calls; tested in HMLE shEcad cells
Mdm2-MdmX inh – inhibitors of human Mdm2/MdmX interaction. O15151+Q00987. SaOS-2 split-luciferase Mdm2/MdmX complementation, luminescence. inhibition, % at 8 µM. 330,000 compounds, 3% hits;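 active = inhibition of at least 50% at 8 µM in the primary screen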
Target sequence (O15151 whole entry, looked up): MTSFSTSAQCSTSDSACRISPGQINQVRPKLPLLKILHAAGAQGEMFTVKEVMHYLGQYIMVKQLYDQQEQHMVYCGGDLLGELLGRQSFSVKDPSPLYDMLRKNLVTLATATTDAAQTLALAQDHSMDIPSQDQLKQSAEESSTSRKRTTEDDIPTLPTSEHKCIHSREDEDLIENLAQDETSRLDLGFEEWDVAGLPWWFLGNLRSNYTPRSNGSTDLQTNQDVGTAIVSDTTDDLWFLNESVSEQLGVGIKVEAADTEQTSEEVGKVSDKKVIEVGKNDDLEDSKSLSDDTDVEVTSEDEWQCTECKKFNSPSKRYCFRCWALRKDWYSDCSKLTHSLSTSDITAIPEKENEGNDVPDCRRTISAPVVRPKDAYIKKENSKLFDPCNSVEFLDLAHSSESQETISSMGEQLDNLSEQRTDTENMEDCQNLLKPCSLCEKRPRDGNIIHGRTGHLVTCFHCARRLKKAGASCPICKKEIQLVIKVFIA
Target sequence (Q00987 whole entry, looked up): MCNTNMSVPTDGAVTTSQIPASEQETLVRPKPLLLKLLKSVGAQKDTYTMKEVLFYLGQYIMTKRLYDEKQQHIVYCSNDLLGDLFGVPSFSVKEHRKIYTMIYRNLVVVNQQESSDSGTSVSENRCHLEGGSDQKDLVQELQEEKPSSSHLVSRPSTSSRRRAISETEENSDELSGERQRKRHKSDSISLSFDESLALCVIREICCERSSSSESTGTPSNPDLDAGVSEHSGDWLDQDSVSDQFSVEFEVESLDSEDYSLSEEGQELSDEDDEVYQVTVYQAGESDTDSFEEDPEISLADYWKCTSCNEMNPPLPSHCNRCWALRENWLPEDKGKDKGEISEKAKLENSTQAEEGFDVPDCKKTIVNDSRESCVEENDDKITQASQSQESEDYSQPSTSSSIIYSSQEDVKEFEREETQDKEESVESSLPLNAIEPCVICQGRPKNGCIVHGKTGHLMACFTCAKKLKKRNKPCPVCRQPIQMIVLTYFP
Mdm2 MdmX conf – confirmation of human Mdm2/MdmX interaction inhibitors; 10,000 compounds, 55% hits; Mdm2-MdmX binding, luminescent assay; shares compounds with Mdm2-MdmX inh; inhibition, % at 8 µM; in the data active = inhibition above about 40%
FLuc counter – counter-screen for Mdm2/MdmX inhibitors: full-length luciferase; shares compounds with Mdm2-MdmX inh; SaOS-2 full-length luciferase counterscreen, luminescence; inhibition, % at 8 µM; 6,200 compounds, 77% hits; AID 504607;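 active = mean inhibition at 8 µM reaching about 37%, which flags the compound as non-specific, limit read from the data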;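 also: p53-null SaOS-2 cells with luciferase driven by a doxycycline-inducible promoter; compound on cells about two nights before reading with doxycycline added after day one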
A number is an active result; – = inactive; ? = inconclusive; · = no result given. A selection: hits, their analogues and other compounds. The true share with any hit is near 5.3%.

SMILES	NLRP3 yeast inh	Calb FLC	T cruzi repl	Beta cell apopt	CSC inhib	Mdm2-MdmX inh	Mdm2 MdmX conf	others
CCOc1ccc(S(=O)(=O)NCc2ccccn2)cc1NC(=O)c1ccccc1F	–	–	–	–	–	57	53	FLuc counter=72
COc1ccc(-c2csc(N3CCN(c4cc(C)nc5ccccc45)CC3)n2)cc1OC	–	–	–	–	95	96	58	FLuc counter=74
Cc1onc(-c2ccccc2Cl)c1C(=O)Nc1nnc(C(C)C)s1	–	–	–	–	–	–	·
COCCCNC(=O)c1cc(Sc2nnc(C)s2)nc2ccccc12	–	–	–	–	–	–	·
S=c1[nH]nc(C2CCCCC2)n1/N=C/C=C/c1ccccc1	–	?	–	–	–	–	·
Cc1ccc(/C=N/Nc2nncc(-c3ccccc3)n2)o1	–	–	–	–	·	–	·
Cc1ccccc1-c1n[nH]c(=S)n1/N=C/c1c(C)nn(-c2ccccc2)c1C	–	–	–	–	–	87	53	FLuc counter=103
COc1cc(/C=C(\C#N)c2nc3ccccc3o2)ccc1O	–	–	–	–	–	–	·
Cc1cccc(-n2cc(C#N)c(=O)[nH]c2=O)n1	–	–	–	–	–	–	·
COc1ccccc1NC(=S)N=Nc1c(O)[nH]c2ccc(Br)cc12	–	–	–	?	?	70.4	74.7	FLuc counter=56.6
CCCCCCOC(=O)C[N+](C)(C)CCOC1CC2CCC1(C)C2(C)C (centres undefined)	–	103	72	123	–	67	74	FLuc counter=–
CCCN(CC(=O)Nc1ccccc1C)C(=O)CCl	–	–	78.3	–	–	95.1	97.2	FLuc counter=49.0
C=CCCC(=O)Nc1nc(C)c(-c2csc(Nc3cc(OC)ccc3OC)n2)s1	–	–	–	–	?	66	60	FLuc counter=46
CN(CC(=O)Nc1ccc(Cl)cc1)C(=O)CCc1nc2sc3c(c2c(=O)[nH]1)CCCC3	–	–	–	–	–	86.0	50.5	FLuc counter=95.8
Cc1ccc(OCCOC(=O)C2CCN(S(=O)(=O)c3ccc(C)c(C)c3)CC2)cc1	–	–	–	–	–	–	·
O=C(CNc1ccc(F)cc1)N/N=C/c1c(O)ccc2ccccc12	–	–	–	81.0	–	72.1	77.0	FLuc counter=–
Cc1nc(NC(=O)c2ccc(F)cc2)sc1C(=O)Nc1ccc2c(c1)CCC2	–	–	–	–	–	–	·
CCOC(=O)c1c(C)[nH]c(C(=O)N/N=C/c2cc([N+](=O)[O-])ccc2O)c1C	–	–	–	–	–	57	71	FLuc counter=55
CN(C)CCCN(C(=O)CCSc1ccccc1)c1nc2cc3c(cc2s1)OCO3	–	–	–	–	–	53.1	–
Cc1ccc(-c2ccc(/C=C(\C#N)C(=O)Nc3cc(C)nn3-c3ccccc3)o2)cc1	–	–	–	–	–	54.1	–
C=CCOc1cccc(C(=O)/C=C2/C(=O)Nc3ccccc32)c1	–	–	–	–	–	86	–
Cc1cccc(NC(=O)CNC(=O)c2sc3ccccc3c2Cl)n1	–	·	–	–	–	–	·
O=C(O)c1cc2c(s1)-c1ccccc1CC2	–	–	–	–	–	–	·
COc1ccc(-c2ccc(-c3nc4ccc(C)cn4c3NC3CCCCC3)cc2OC)cc1	–	–	–	·	–	–	·
COc1ccc(N(CC(=O)NCc2ccc(C)cc2)S(=O)(=O)c2c(C)nn(C)c2C)cc1	–	–	–	–	–	–	·
SMILES	NLRP3 yeast inh	Calb FLC	T cruzi repl	Beta cell apopt	CSC inhib	Mdm2-MdmX inh	Mdm2 MdmX conf	others
CCc1cc(=O)oc2cc(C)cc(OC(C)C(=O)NCCN3CCOCC3)c12 (centres undefined)	–	–	–	·	–	–	·
O=C(N/N=C/c1sc2ccccc2c1O)c1ccccc1	–	–	–	102.9	–	67.7	67.3	FLuc counter=41.2
O=C(NCc1nc(-c2ccc(C(F)(F)F)cc2)no1)Nc1cc(Cl)cc(Cl)c1	–	–	59.6	110.4	134.3	93.4	81.0	FLuc counter=44.5
Cc1ccsc1/C=C(\CC(=O)O)c1nc2ccccc2o1	–	–	–	·	–	–	·
CCCCN(C)CCN1C(=O)C2C(C(=O)Nc3ccc(Cl)cc3)C3C=CC2(O3)C1C(=O)NC1CCCCC1 (centres undefined)	–	–	–	–	–	–	·
CC(C)NC(=O)c1ccccc1NC(=O)/C=C/c1cccc([N+](=O)[O-])c1	–	–	–	113	96	75	–
CCCn1c(NC(=O)c2ccc(Cl)c(S(=O)(=O)N3CCCC3)c2)nc2ccccc21	–	?	66.1	·	–	80.7	69.1	FLuc counter=43.1
COc1ccc(-c2[nH]c(-c3ccc(C(=O)O)cc3)nc2-c2ccccc2)cc1	–	–	–	–	–	–	·
O=c1/c(=C/c2ccccn2)sc2n1CN(c1ccccc1)CN=2	–	–	–	–	–	–	·
Cc1noc(C)c1CSc1ncnc2sc3c(c12)CCC3	·	–	–	·	·	·	·
Cc1cccc(CN2CCN(C(=O)CCl)CC2)c1	–	–	–	–	–	63.7	–
Cc1ccc(OCCCCN2CCCCC2)c(C)c1	–	–	–	–	–	–	·
O=C(Nc1ccc2c(c1)CCCN2C(=O)c1ccccc1)c1ccccc1Br	–	–	–	–	–	79	46	FLuc counter=77
Cn1cccc1C(=O)Nc1ccc(N2CCOCC2)cc1	–	·	·	–	–	–	·

Screens from PubChem BioAssay.
